High-throughput results: PubChem BioAssay, several laboratories
KCC2 mod: modulates chloride dependent transport by human KCC2; KCC2 cells, thallium flux FluoZin-2 fluorescence; actives 2.2% (n = 190,000); B-score of Tl+ flux slope (higher = more flux/activation; lower = inhibition) at 10 µM; Q9H2X9;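 active = thallium flux slope and its plate-corrected score both differing from the plate sample mean at a set confidence after two filtering rounds, in either direction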;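 note: slope of fluorescence scaled to starting intensity during 10 to 20 s after thallium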
ABCB6 inh 2: inhibitors of human ABC transporter ABCB6 | Q9NP58 | K562-ABCB6 porphyrin accumulation, flow cytometry, 1 h; active compounds read low | fluorescence ratio to DMSO, % at 10 µM | actives 0.19% (n = 360,000);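 active = fluorescence ratio to DMSO below 75%, the collection mean minus 3 SD; inconclusive = too few cells collected in the well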;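 note: signal is porphyrin accumulated inside mitochondria; 100% equals median channel fluorescence of DMSO control wells; lower ratio means ABCB6 inhibition with less porphyrin fluorescence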
Dynein cargo inh: blocks dynein driven cargo transport along microtubules | actives 0.47% (n = 220,000) | 3617.4 mouse cells, GR-EGFP nuclear translocation imaging; test concentration mostly 20 µM; stimulated with dexamethasone, 1 µM; active compounds read low | z-score, hits read low;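 active = plate z-score of nuclear minus cytoplasmic receptor signal below a set negative limit, without overly bright fluorescence or cell loss, cut at about -3.5 in these data, passing the limit was not always enough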;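 note: z-score of nuclear minus cytoplasmic ring GR-EGFP intensity difference per well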
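Buffer or medium – tet-free medium with charcoal-stripped serum · Signal – automated 10x imaging of fixed Hoechst-stained cells · Also added – dexamethasone agonist, 1.0 µM final, for 30 min · Incubation – induction 48 h, compound 1 h, agonist 30 min · Read-out – GR-EGFP nuclear translocation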
V-ATPase pHluor: regulators of yeast V-ATPase proton transport; S. cerevisiae, pHLuorin cytosolic pH fluorescence; response, % at 10 µM; actives 0.37% (n = 350,000); in the data active = response mostly above about 7.3%, no sharp cut-off; inactive = mostly below about 5.4%; note: actives read high
p-CIP stab down: compounds decreasing mouse p/CIP protein stability; decrease of EGFP signal, % at 10 µM; F442A p/CIP-EGFP cells, EGFP fluorescence, 16 h; Q05BA5; actives 0.01% (n = 290,000);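 active = EGFP signal decrease of at least 30% at 10 µM or well 3 SD below plate mean, unless failing retest; inactive = the rest, including hits failing retest or dose response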
KCC2 sec1: confirmation of human KCC2 transport modulators | shares compounds with KCC2 mod | HEK293-KCC2, thallium flux, FluoZin2 fluorescence; active compounds read high | normalised thallium flux (F/F0 slope) at 10 µM | actives 15% (n = 3,700);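 active = thallium flux slope above the same plate's solvent-only control mean plus 3 SD; inconclusive = the two replicate wells disagree; inactive = no significant difference from solvent-only control wells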
KCC2 bumet counter: thallium flux despite bumetanide block in KCC2 cells, secondary assay 3; shares compounds with KCC2 mod; HEK293-KCC2 + bumetanide/ouabain, thallium flux FluoZin2; active compounds read high; normalized thallium flux at 10 µM; actives 49% (n = 3,700);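 active = thallium entry rate above the same plate's blocked-transporter control wells by more than 3 SD; inconclusive = the two repeat wells disagree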;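 note: raw slope of fluorescence over initial fluorescence between 10 and 20 s after thallium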
KCC2 secondary2: confirmation of human KCC2 transport modulators | HEK293-KCC2, thallium flux FluoZin2 fluorescence; actives lie on both sides; F/F0 rise rate, 10–20 s post-thallium | normalized thallium flux at 10 µM | actives 23% (n = 3,700) | shares compounds with KCC2 mod;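 active = thallium flux slope more than 3 SD above or below the plate's solvent-only control mean, mostly below; inconclusive = the two repeat wells disagreed; inactive = no significant shift from solvent-only controls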;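 note: raw slope with 0.1% DMSO as baseline and bumetanide as block control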
HEK293 Tl flux: parental HEK flux effect, counter-screen. shares compounds with KCC2 mod. HEK293 parental cells, thallium flux FluoZin2, ouabain; baseline-ratio fluorescence slope, 10–20 s after thallium. thallium flux rate (normalised fluorescence) at 10 µM. actives 46% (n = 3,700). AID 1716;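 active = thallium flux rate significantly above the same plate's solvent-only control wells, beyond their mean plus 3 SD; inconclusive = the two replicate wells gave conflicting results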
KCC2 ouabain: KCC2 (human) modulation, ouabain retest | HEK293-KCC2, thallium flux FluoZin2 fluorescence; bidirectional: low = inhibitor, high = activator | raw Tl+ flux slope (below DMSO = inhibition, above = activation) at 10 µM | shares compounds with KCC2 mod | actives 48% (n = 3,700) | AID 1717;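 active = thallium flux slope beyond 3 SD from same-plate DMSO control mean in most replicates, usually higher, sometimes lower; inconclusive = repeat tests gave conflicting results; inactive = no significant difference from controls in most replicates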;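 note: slope of initial-normalized fluorescence between seconds 10 and 20 after thallium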
HEK293 Tl flux2: acts in parental HEK cells, second KCC2 counter-screen; HEK293 parental, thallium flux FluoZin-2 fluorescence slope; shares compounds with KCC2 mod; thallium flux slope at 10 µM; AID 1718; actives 33% (n = 3,700);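 active = thallium flux slope above the same plate's solvent-control mean plus 3 SD in both duplicate wells; inconclusive = duplicate wells that disagreed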;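 note: run without ouabain in cells lacking the KCC2 cotransporter; slope of fluorescence scaled to its starting value between 10 and 20 s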
Numbers without * were called inactive; ? = inconclusive; . = no result given. The entries come from a sample that favours hits as a whole.

SMILES | KCC2 mod | ABCB6 inh 2 | Dynein cargo inh | V-ATPase pHluor | p-CIP stab down | KCC2 sec1 | KCC2 bumet counter | KCC2 secondary2 | HEK293 Tl flux | KCC2 ouabain | HEK293 Tl flux2
C=CCN(CC=C)C(=S)NC(=O)c1ccc(OC)cc1 | 71* | 98 | 0.019 | -2 | -3 | 0.053* | 0.12* | 0.09* | 0.099* | 0.093* | 0.096*
COc1cc2cc(CCOC(=O)c3ccc(C#N)cc3)oc(=O)c2cc1OC | . | 96 | . | 7 | . | . | . | . | . | . | .
Cc1cccn2c(=O)c3cc(S(=O)(=O)c4ccc(F)cc4)c(=N)n(Cc4ccco4)c3nc12 | -0.077 | 95 | 0.82 | 2 | 4 | . | . | . | . | . | .
O=C(NC(=S)Nc1ccccc1O)c1ccc(Cl)cc1Cl | 5.2* | 93 | -0.86 | -1 | 10 | 0.0074 | 0.013* | 0.033 | 0.013* | ? | 0.013*
C(=C\c1ccccc1)/CN1CCN(C(c2cc3ccccc3o2)c2nnnn2Cc2ccccc2)CC1 (stereo not given) | . | 102 | . | . | . | . | . | . | . | . | .
CN1CCN(C(=O)C2=C[C@@H](c3coc4ccccc4c3=O)C[C@@H](OCc3ccc(CO)cc3)O2)CC1 | -0.0088 | 97 | 2.1 | 0 | -22 | . | . | . | . | . | .
CCCSc1nnc(CNS(=O)(=O)c2ccc(C)cc2)n1C | . | 98 | . | -5 | -3 | . | . | . | . | . | .
COC(=O)c1sccc1NC(=S)N1CCC(C)CC1 | . | 98 | 0.13 | -1 | -22 | 0.0081 | 0.0049 | 0.027 | 0.0074 | 0.018 | 0.0096
CS(=O)(=O)N(CC(=O)N1CCCC1)c1cccc(C(F)(F)F)c1 | . | 95 | . | -1 | . | . | . | . | . | . | .
O=c1c2cc(Br)ccc2nc(-c2ccc([N+](=O)[O-])cc2)n1O | 72* | 98 | -0.13 | 0 | -8 | 0.05* | 0.11* | 0.058* | 0.053* | 0.069* | 0.027*
Cc1ccc(C)c(NC(=S)NNC(=O)c2sccc2C)c1 | 4.1* | 95 | -0.36 | -1 | -3 | 0.011 | 0.026* | 0.038 | ? | 0.031* | 0.011
Cc1ccccc1-n1c(-c2csc(C)c2C)n[nH]c1=S | 2.4 | 96 | -1.9 | -3 | -16 | . | . | . | . | . | .
C(=C\c1ccccc1)/CN1CCN(C(c2ccccc2)c2nnnn2-c2ccc3c(c2)OCCO3)CC1 (stereo not given) | . | 99 | . | . | . | . | . | . | . | . | .
CCCn1c(=S)[nH]c2cc(OC)c(OC)cc2c1=O | 11* | 99 | -1.1 | 2 | -3 | 0.013* | 0.022* | 0.034 | ? | ? | ?
CCOC(=O)c1ccc(N2C(=O)CC(Sc3nc(C)cc(C)n3)C2=O)cc1 (stereo not given) | . | 103 | . | -3 | 6 | . | . | . | . | . | .
Cc1cc2occ(CC(=O)N(C)CC(=O)Nc3ccccc3C(F)(F)F)c2cc1C | . | 95 | . | 0 | . | . | . | . | . | . | .
S=c1nc(-c2ccccc2)n(CCCN2CCOCC2)c2c1CCCC2 | 12* | 94 | -0.76 | 0 | -9 | 0.018* | 0.024* | 0.034 | 0.026* | 0.037* | ?
CCOC(=O)C1=CCN(S(=O)(=O)c2ccc(C)cc2)C1c1ccc(C(C)C)cc1 (stereo not given) | . | 98 | . | . | . | . | . | . | . | . | .
Cc1cc(/C=C2\SC(=S)NC2=O)c(C)n1C1CC1 | 5.6* | 105 | 0.29 | 2 | 2 | 0.0086 | 0.029* | 0.025* | 0.015* | 0.025* | 0.011*
Cn1nc([N+](=O)[O-])nc1Sc1cccc2cccnc12 | 7.6* | 94 | 0.33 | -2 | -7 | 0.0099 | 0.023* | 0.03 | 0.013* | 0.023 | 0.01
